We go through 22 compounds from PMC11253873 (RSC Medicinal Chemistry, 2024).

In assay [1] the test system is Mtb H37Rv. The experiment in a line: microbe, parasite or virus in culture. In kind it is cell-based, Mycobacterium tuberculosis. The note with it: for MIC: Mycobacterium tuberculosis, H37RV, 336 h, read-out: Mtb MIC; for Mtb MIC: value in parentheses, Mtb H37Rv, 2 weeks.
Assay [2] has as its system Pf3D7 parasites. The experiment in a line: P. falciparum growth inhibition assay. In kind it is cell-based, Plasmodium falciparum. The note with it: read-out: Pf IC50, 3 days, PicoGreen DNA content. The method, boiled down:
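Asynchronous cultures of wild-type 3D7 and fosmidomycin-resistant had1 strain E1-C12 are kept at 2% hematocrit in supplemented RPMI-1640 with 0.5% Albumax, under 5% O2/5% CO2/90% N2 at 37 °C. Parasites are diluted to 0.5% parasitemia and exposed to 1.2 nM–492.4 μM test compound from the start. After 3 days, DNA is read with PicoGreen (ex 485/em 528 nm). IC50 comes from a 4-parameter nonlinear fit. Technical duplicates, biological triplicate.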

In another assay the target is T1, MtbDXR (Mycobacterium tuberculosis, UniProt P9WNS1).
T1 sequence (P9WNS1 1-413): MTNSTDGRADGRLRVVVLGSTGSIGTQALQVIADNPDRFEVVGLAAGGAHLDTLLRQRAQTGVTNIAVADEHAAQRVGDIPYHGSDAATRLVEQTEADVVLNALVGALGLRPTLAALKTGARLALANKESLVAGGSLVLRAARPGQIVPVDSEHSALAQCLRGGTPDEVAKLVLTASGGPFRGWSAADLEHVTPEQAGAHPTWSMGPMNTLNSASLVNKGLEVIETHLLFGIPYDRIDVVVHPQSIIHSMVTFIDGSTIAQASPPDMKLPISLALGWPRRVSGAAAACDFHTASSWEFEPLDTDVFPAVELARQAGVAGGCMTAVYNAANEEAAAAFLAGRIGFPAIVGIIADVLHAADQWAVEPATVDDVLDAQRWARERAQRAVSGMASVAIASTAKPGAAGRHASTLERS
In words: DXR enzyme inhibition assay. In kind it is biochemical. The note with it: values in parentheses; compound at 100 μM.

A further assay has as its target T2, PfDXR (Plasmodium falciparum, UniProt Q8IKG4).
T2 sequence (Q8IKG4 73-488): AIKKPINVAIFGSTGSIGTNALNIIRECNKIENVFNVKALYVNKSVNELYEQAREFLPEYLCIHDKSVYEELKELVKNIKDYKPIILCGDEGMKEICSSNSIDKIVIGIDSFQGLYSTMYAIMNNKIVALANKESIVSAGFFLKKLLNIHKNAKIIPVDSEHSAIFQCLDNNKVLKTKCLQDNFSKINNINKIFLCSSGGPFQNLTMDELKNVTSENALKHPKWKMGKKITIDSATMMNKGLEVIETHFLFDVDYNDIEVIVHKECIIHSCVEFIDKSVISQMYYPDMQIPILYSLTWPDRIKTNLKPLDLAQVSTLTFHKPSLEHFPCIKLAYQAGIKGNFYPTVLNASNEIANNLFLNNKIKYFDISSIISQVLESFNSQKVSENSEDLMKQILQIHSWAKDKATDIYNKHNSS
In words: DXR enzyme inhibition assay. In kind it is biochemical. The note with it: values in parentheses; compound at 100 μM.

In assay [3] the test system is Mtb H37Rv. The note with it: cited from earlier work.
Assay [4] concerns Pf3D7 parasites. The note with it: read-out: Pf IC50; P. falciparum parasites; cited from earlier work.

In brackets after ≈: the same amount, converted by molar mass. Several values for one entry are separate records, joined by “and”; a condition that tells them apart may be missing. Equal values may be shown once. Read-outs that look alike come from different tables or passages of the source.

In the case of `CC(=O)N(CCC(c1ccc(Cl)c(Cl)c1)P(=O)(OCOC(=O)C(C)(C)C)OCOC(=O)C(C)(C)C)OCc1ccc(-c2ccc(C(C)C)cc2)cc1` (stereo not drawn) [Compound 7i, ({[1-(3,4-Dichlorophenyl)-3-(N-{[4′-(propan-2-yl)-[1,1′-biphenyl]-4-yl]methoxy}acetamido)propyl]({[(2,2-dimethylpropanoyl)oxy]methoxy})phosphoryl}oxy)methyl 2,2-dimethylpropanoate], in the assay on Mtb H37Rv [1], the MIC is > 100 µg/mL.

On to `CC(=O)N(CCC(c1ccc(Cl)c(Cl)c1)P(=O)(OCOC(=O)C(C)(C)C)OCOC(=O)C(C)(C)C)OCc1ccc(Br)cc1` (stereo not drawn) [Compound 7h, {[(3-{N-[(4-Bromophenyl)methoxy]acetamido}-1-(3,4-dichlorophenyl)propyl)({[(2,2-dimethylpropanoyl)oxy]methoxy})phosphoryl]oxy}methyl 2,2-dimethylpropanoate], for which, in the assay with Mtb H37Rv [1], the MIC was found to be 6.25 µg/mL (≈ 8.45 µM).

Consider “Diammonium [1-(3,4-dichlorophenyl)-3-[N-(4-phenylbutoxy)acetamido]propyl] phosphonate [Compound 6g]”, for which the IC50 with Pf3D7 parasites [2] is 63.3 ± 16.7 µM. Also, at MtbDXR, the “Mtb DXR percent remaining enzyme activity at 100 μM” value was “(99.10) percent”. Moreover, the “Pf DXR percent remaining enzyme activity at 100 μM” value at PfDXR is reported as “(25.64) percent”. For the same compound, the “Mtb MIC” value in the assay on Mtb H37Rv [1] was found to be 3.1 µM.

Regarding `CC(=O)N(CCC(c1ccc(Cl)c(Cl)c1)P(=O)(OCOC(=O)C(C)(C)C)OCOC(=O)C(C)(C)C)OCCCCc1ccccc1` (stereo not drawn) [Compound 7g, ({[1-(3,4-Dichlorophenyl)-3-[N-(4-phenylbutoxy)acetamido]propyl]({[(2,2-dimethylpropanoyl)oxy]methoxy})phosphoryl}oxy) methyl 2,2-dimethylpropanoate], the MIC in the assay on Mtb H37Rv [1] amounted to 12.5 µg/mL (≈ 17.8 µM).

In the case of `CC(=O)N(CCC(c1ccc(Cl)c(Cl)c1)P(=O)(OCOC(=O)C(C)(C)C)OCOC(=O)C(C)(C)C)OC(C)c1ccc(C)cc1` (stereo not drawn) [Compound 7k, ({[1-(3,4-Dichlorophenyl)-3-{N-[1-(4-methylphenyl)ethoxy]acetamido}propyl]({[(2,2-dimethylpropanoyl)oxy]methoxy})phosphoryl}oxy)methyl 2,2-dimethylpropanoate], in the assay on Mtb H37Rv [1], the MIC is 12.5 µg/mL (≈ 18.2 µM).

As for `CC(=O)N(CCC(c1ccc(Cl)c(Cl)c1)P(=O)(OCOC(=O)C(C)(C)C)OCOC(=O)C(C)(C)C)OCc1ccc2ccccc2c1` (stereo not drawn) [Compound 7c, ({[1-(3,4-Dichlorophenyl)-3-{N-[(naphthalen-2-yl)methoxy]acetamido}propyl]({[(2,2-dimethylpropanoyl)oxy]methoxy})phosphoryl}oxy)methyl-2,2-dimethylpropanoate], the MIC in the assay on Mtb H37Rv [1] came out at 6.25 µg/mL (≈ 8.8 µM).

In the case of “Diammonium {3-[N-({[1,1′-biphenyl]-4-yl}methoxy)acetamido]-1-(3,4-dichlorophenyl) propyl} phosphonate [Compound 6d]”, in the assay with Pf3D7 parasites [2], the half-inhibitory concentration (IC50) was 86.4 ± 10.1 µM. Also, at MtbDXR, the “Mtb DXR percent remaining enzyme activity at 100 μM” value is given as “(93.90) percent”. Further, the “Pf DXR percent remaining enzyme activity at 100 μM” value at PfDXR was “(26.97) percent”. Further, in the assay with Mtb H37Rv [1], the “Mtb MIC” value was found to be 23.1 µM.

On to `CC(=O)N(CCC(c1ccc(Cl)c(Cl)c1)P(=O)(OCOC(=O)C(C)(C)C)OCOC(=O)C(C)(C)C)OC(C)c1ccc(F)cc1` (stereo not drawn) [Compound 7n, ({[1-(3,4-Dichlorophenyl)-3-{N-[1-(4-fluorophenyl)ethoxy]acetamido}propyl]({[(2,2-dimethylpropanoyl)oxy]methoxy})phosphoryl}oxy)methyl 2,2-dimethylpropanoate], for which the MIC in the assay with Mtb H37Rv [1] was 4.6 µg/mL (≈ 6.64 µM).

Consider “Diammonium [3-{acetyl[1-(4-trifluoromethylphenyl)ethoxy]amino}-1-(3,4-dichlorophenyl)propyl] phosphonate [Compound 6m]”, for which the 50% inhibitory concentration (IC50) with Pf3D7 parasites [2] turned out to be 79.2 ± 12.1 µM. For the same compound, at MtbDXR, the “Mtb DXR percent remaining enzyme activity at 100 μM” value was “(59.60) percent”. For the same compound, on PfDXR, the “Pf DXR percent remaining enzyme activity at 100 μM” value is “(74.69) percent”. In the assay on Mtb H37Rv [1], the “Mtb MIC” value was > 91 µM.

With `CC(=O)N(O)CCCP(=O)(O)O` [2(FR), FR900098], the “Mtb MIC” value with Mtb H37Rv [3] is >500 μg mL^−1 and >500 (ref. [34]) μg mL^−1. Also, the IC50 in the assay with Pf3D7 parasites [4] is 511 nM.

Take `CC(=O)N(CCC(c1ccc(Cl)c(Cl)c1)P(=O)(OCOC(=O)C(C)(C)C)OCOC(=O)C(C)(C)C)OC(C)c1ccc(C(F)(F)F)cc1` (stereo not drawn) [Compound 7m, ({[1-(3,4-Dichlorophenyl)-3-{N-[1-(4-trifluoromethylphenyl)ethoxy]acetamido}propyl]({[(2,2-dimethylpropanoyl)oxy]methoxy})phosphoryl}oxy)methyl 2,2-dimethylpropanoate]: the MIC in the assay on Mtb H37Rv [1] was > 100 µg/mL.

In the case of “Diammonium (3-{N-[(4-bromophenyl) methoxy] acetamido}-1-(3,4-dichlorophenyl) propyl) phosphonate [Compound 6h]”, in the assay on Pf3D7 parasites [2], the IC50 came to 67.8 ± 3.57 µM. Further, on MtbDXR, the “Mtb DXR percent remaining enzyme activity at 100 μM” value is given as “(72.30) percent”. In addition, the “Pf DXR percent remaining enzyme activity at 100 μM” value at PfDXR was “(53.07) percent”. The “Mtb MIC” value with Mtb H37Rv [1] was > 92 µM.

`O=CN(O)CCCP(=O)(O)O` [1(Fos), Fosmidomycin]: in the assay on Mtb H37Rv [3], the “Mtb MIC” value is >500 μg mL^−1 and >500 (ref. [34]) μg mL^−1.

Take `CC(=O)N(CCC(c1ccc(Cl)c(Cl)c1)P(=O)(OCOC(=O)C(C)(C)C)OCOC(=O)C(C)(C)C)OC(C)c1ccccc1` (stereo not drawn) [Compound 7e, ({[1-(3,4-Dichlorophenyl)-3-[N-(1-phenylethoxy)acetamido]propyl]({[(2,2-dimethylpropanoyl)oxy]methoxy})phosphoryl}oxy) methyl 2,2-dimethylpropanoate]: the MIC in the assay on Mtb H37Rv [1] is 9.4 µg/mL and 13.9 µM.

As to `CC(=O)N(CCC(c1ccc(Cl)c(Cl)c1)P(=O)(O)O)OCc1ccc(-c2ccc(C(C)C)cc2)cc1.N.N` (stereo not drawn) [Compound 6i], the MIC in the assay on Mtb H37Rv [1] was found to be 25 µg/mL.

As for “[({3-[N-({[1,1′-Biphenyl]-4-yl}methoxy)acetamido]-1-(3,4-dichlorophenyl)propyl}({[(2,2-dimethylpropanoyl)oxy] methoxy}) phosphoryl)oxy] methyl-2,2-dimethylpropanoate [Compound 7d]”, the half-inhibitory concentration (IC50) in the assay with Pf3D7 parasites [2] is 8.78 ± 0.92 µM. The “Mtb MIC” value in the assay on Mtb H37Rv [1] was determined as 17.0 µM.

In the case of `CC(=O)N(CCC(c1ccc(Cl)c(Cl)c1)P(=O)(OCOC(=O)C(C)(C)C)OCOC(=O)C(C)(C)C)OCc1ccccc1` (stereo not drawn) [Compound 7b, [({3-[N-(Benzyloxy)acetamido]-1-(3,4-dichlorophenyl)propyl}({[(2,2-dimethylpropanoyl)oxy]methoxy})phosphoryl)oxy]methyl 2,2-dimethylpropanoate], in the assay on Mtb H37Rv [1], the MIC turned out to be 6.25 µg/mL (≈ 9.46 µM).

With `CC(=O)N(CCC(c1ccc(Cl)c(Cl)c1)P(=O)(OCOC(=O)C(C)(C)C)OCOC(=O)C(C)(C)C)OC(C)c1ccc(Cl)cc1` (stereo not drawn) [Compound 7j, ({[1-(3,4-Dichlorophenyl)-3-{N-[1-(4-chlorophenyl)ethoxy]acetamido}propyl]({[(2,2-dimethylpropanoyl)oxy]methoxy})phosphoryl}oxy)methyl 2,2-dimethylpropanoate], the MIC in the assay with Mtb H37Rv [1] came out at 9.4 µg/mL (≈ 13.3 µM).

For the compound `CC(=O)N(O)CCC(c1ccc(Cl)c(Cl)c1)P(=O)(OCOC(=O)C(C)(C)C)OCOC(=O)C(C)(C)C` (stereo not drawn) [Compound 7a, ({[1-(3,4-Dichlorophenyl)-3-(N-hydroxyacetamido)propyl]({[(2,2-dimethylpropanoyl)oxy]methoxy})phosphoryl}oxy)methyl 2,2-dimethylpropanoate], the MIC with Mtb H37Rv [1] came to 4.6 µg/mL (≈ 8.06 µM).

On to `CC(=O)N(CCC(c1ccc(Cl)c(Cl)c1)P(=O)(O)O)OCc1ccc2ccccc2c1.N.N` (stereo not drawn) [Compound 6c], for which the MIC with Mtb H37Rv [1] was 12.5 µg/mL.

On to “Diammonium {3-[N-(benzyloxy)acetamido]-1-(3,4-dichlorophenyl)propyl} phosphonate [Compound 6b]”, for which, in the assay with Pf3D7 parasites [2], the 50% inhibitory concentration (IC50) amounted to 31.5 ± 7.85 µM. For the same compound, the “Mtb DXR percent remaining enzyme activity at 100 μM” value at MtbDXR is reported as “(34.20) percent”. Also, the “Pf DXR percent remaining enzyme activity at 100 μM” value at PfDXR is reported as “(26.66) percent”. For the same compound, in the assay with Mtb H37Rv [1], the “Mtb MIC” value is > 214 µM.

As for `CC(=O)N(CCC(c1ccc(Cl)c(Cl)c1)P(=O)(OCOC(=O)C(C)(C)C)OCOC(=O)C(C)(C)C)OCc1ccc(C(C)C)cc1` (stereo not drawn) [Compound 7f, ({[1-(3,4-Dichlorophenyl)-3-(N-{[4-(propan-2-yl)phenyl]methoxy}acetamido)propyl]({[(2,2-dimethylpropanoyl)oxy]methoxy})phosphoryl}oxy) methyl 2,2-dimethylpropanoate], the MIC in the assay on Mtb H37Rv [1] was 12.5 µg/mL (≈ 17.8 µM).
